Reference: PubChem BioAssay AID493187 (Sanford-Burnham Center for Chemical Genomics, 2011)
The whole screen tested about 340,000 compounds, of which about 190 (0.056%) were called active. The entries come from a sample that favours actives as a whole. Unmarked numbers belong to inactive results.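 The calls were made as follows: active = activation of 40% or more at 20 µM, a change of -40% or lower; inactive = the rest.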

Each compound was assayed against Hexokinase HKDC1 (Homo sapiens) (UniProt Q2TB90) (assay: HKDC1 hexokinase activators, primary screen, biochemical, fluorescence, uHTS (AID 493187)). Conditions: recombinant HKDC1, G6PDH/diaphorase resazurin fluorescence; at 20 µM; hits give low values.
Sequence of Hexokinase HKDC1 (Homo sapiens) (Q2TB90 whole entry, looked up): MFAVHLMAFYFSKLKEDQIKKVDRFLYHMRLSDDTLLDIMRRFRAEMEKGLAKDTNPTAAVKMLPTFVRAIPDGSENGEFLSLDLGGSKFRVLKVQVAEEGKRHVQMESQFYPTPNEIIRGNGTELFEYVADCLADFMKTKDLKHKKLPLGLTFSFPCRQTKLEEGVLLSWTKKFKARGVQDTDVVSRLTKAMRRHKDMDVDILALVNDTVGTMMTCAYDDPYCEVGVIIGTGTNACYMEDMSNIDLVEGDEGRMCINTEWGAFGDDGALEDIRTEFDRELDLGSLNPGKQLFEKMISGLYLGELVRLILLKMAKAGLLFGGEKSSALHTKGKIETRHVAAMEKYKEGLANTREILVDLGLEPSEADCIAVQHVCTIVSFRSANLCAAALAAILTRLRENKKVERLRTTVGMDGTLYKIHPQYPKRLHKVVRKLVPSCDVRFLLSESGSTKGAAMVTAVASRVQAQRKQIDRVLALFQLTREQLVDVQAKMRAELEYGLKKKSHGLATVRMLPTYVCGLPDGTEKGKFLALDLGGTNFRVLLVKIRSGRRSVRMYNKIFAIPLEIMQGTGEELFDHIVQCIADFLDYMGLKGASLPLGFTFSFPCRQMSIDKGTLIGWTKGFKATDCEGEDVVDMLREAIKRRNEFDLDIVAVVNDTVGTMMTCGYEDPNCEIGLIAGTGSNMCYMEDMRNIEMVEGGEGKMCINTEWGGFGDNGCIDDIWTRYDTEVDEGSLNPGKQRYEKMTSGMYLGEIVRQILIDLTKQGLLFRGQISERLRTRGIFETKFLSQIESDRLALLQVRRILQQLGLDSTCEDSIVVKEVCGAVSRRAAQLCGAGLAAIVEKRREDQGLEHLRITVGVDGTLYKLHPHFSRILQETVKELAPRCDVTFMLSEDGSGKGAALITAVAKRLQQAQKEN
In short: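 system = in-house human HKDC1 enzyme, G6PDH and diaphorase coupling enzymes | amount = HKDC1 5 µg/mL | measured by = resorufin fluorescence from 100 µM resazurin, NADP 1 mM, Ex 525/Em 613 nm | times = enzyme reaction 90 min, room temperature, in dark | doses = single compound dose of 20 µM, 1% DMSO final | medium = Tris/MgCl2 buffer, pH 8.0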
For Cc1ccc(Nc2nc(-c3sc(NC(=O)c4ccccc4)nc3C)cs2)cc1, the activity change, negative = activation was -77.6% (active).
O=C1C(Cl)=C(Oc2ccccc2)C(=O)c2ccccc21 gave an activity change, negative = activation of 65.2%.
O=C(c1cccnc1)N(c1cc2sc(=O)oc2c2ccccc12)S(=O)(=O)c1ccccc1 was tested, and the activity change, negative = activation was 38.2%.
Compound CCCc1nc2oc3c(OCC)ncnc3c2c2c1COC(C)(C)C2 has an activity change, negative = activation of 37.7%.
In the case of Cc1cc(C(=O)CCl)c(C)n1CC1COc2ccccc2O1 (stereo not drawn), the activity change, negative = activation is reported as 38.2%.
Work on CC(C)(C)Nc1c(N)c(=O)oc2ccccc12 yielded an activity change, negative = activation of 44.6%.
For O=c1[nH]c2ccccc2n2c(-c3ccccc3)nnc12, the activity change, negative = activation was 46.7%.
In the case of CCn1cc(C(=O)NCc2ccc3c(c2)OCO3)c2cc(OC)c(OC)cc2c1=O, the activity change, negative = activation is reported as 37.8%.
With Cc1cc(C2=NNC(=Nc3ccc(S(=O)(=O)N4CCOCC4)cc3)SC2)c(C)n1CC1CCCO1 (stereo not drawn) the activity change, negative = activation was -70% (active).
Work on CCOC(=O)C1=C(c2ccc(OC)cc2)C(=O)c2ccccc2C1=O yielded an activity change, negative = activation of 81.4%.
CC(=O)N(C1=C(Cl)C(=O)c2ccccc2C1=O)c1ccc(C(=O)O)cc1 was tested, and the activity change, negative = activation was 52.2%.
In the case of C[N+](C)(CCCCCC[N+](C)(C)CCCN1C(=O)c2cccc3cccc(c23)C1=O)CCCN1C(=O)c2cccc3cccc(c23)C1=O, the activity change, negative = activation is reported as -66.9% (active).
In the case of COc1ccc2c(c1)c(=Cc1ccc(N(C)C)cc1)c1cc(-c3ccccc3)[n+](C)n12, the activity change, negative = activation is reported as 43.2%.
Work on CCC(=C/c1sc2ccc3ccccc3c2[n+]1C)/C=C1\Sc2ccc3ccccc3c2N1C yielded an activity change, negative = activation of 45%.
Compound O=c1ccc2c(-c3ccccc3S(=O)(=O)O)c3ccc(O)c(O)c3oc-2c1O has an activity change, negative = activation of 38.4%.
For Clc1cccc(N=C2NN=C(c3ccc4c(c3)OCCO4)CS2)c1, the activity change, negative = activation was -169% (active).
In the case of CCc1ccc2c(c1)C1(NN=C(c3ccccc3)S1)C(=O)N2 (stereo not drawn), the activity change, negative = activation is reported as -48.1% (active).
In the case of CN1c2ccc(C=O)c3c(C=O)ccc(c23)N(C)C1(C)C, the activity change, negative = activation is reported as 36.4%.
Nc1ccc2nc3c(=O)[nH]c(=S)[nH]c3nc2c1 was tested, and the activity change, negative = activation was 69.9%.
COc1ccc(N(CC(=O)N/N=C/c2cccc3c2OCCO3)S(=O)(=O)c2ccc(NC(C)=O)cc2)cc1 showed an activity change, negative = activation of 38.1%.
For COc1ccc(NC(=O)CSc2ccc(-c3ccco3)nn2)c(OC)c1, the activity change, negative = activation was 47.3%.
With O=C(NC1=CC(=O)c2ccccc2C1=O)c1ccccc1 the activity change, negative = activation was 54.1%.
With CCOC(=O)CSc1nc2ccc(C)cc2n2cnnc12 the activity change, negative = activation was 53%.
Compound COc1ccc(C(CCN(Cc2ccc(OC)c(OC)c2)C(=O)CCl)c2ccccc2)cc1 (stereo not drawn) has an activity change, negative = activation of 35.4%.
For CC(=O)/C(=N\Nc1ccc(Cl)cc1Cl)Sc1cccc2cccnc12, the activity change, negative = activation was -40.8% (active).
With Cc1ccc2oc(=O)c3cnn(CC(=O)N4CCCCCC4)c3c2c1 the activity change, negative = activation was -44.7% (active).
For O=C(CSc1cccc2cccnc12)N/N=C/c1cccnc1, the activity change, negative = activation was -52.6% (active).
In the case of O=S(=O)(Nc1ccc(O)c2ccccc12)c1ccc(OC(F)(F)F)cc1, the activity change, negative = activation is reported as 52%.
